# “And” between values parts separate entries of the source, which are not always exact repeats. Equal entries are not always repeated. Where two headings read alike, the source gives them in different places.
# Columns and labels:
# TSPO [1] = type: binding, human; conditions: for Specific Binding: single radioligand concentration normalized to 0.5 nM, displacer PBR28; for Ki: read-out: KI of PBR28, displacement of [3H]PK 11195, mean ± SD
# ABCC1 = ABCC1 (Homo sapiens, UniProt P33527); assay: Substrate specificity: radioligand accumulation in MCF-7 / MCF-7/VP16 cells; type: cell-based; conditions: 5 nM radioligand
# ABCB1 (P-glycoprotein) = ABCB1 (P-glycoprotein) (Homo sapiens, UniProt P08183); type: cell-based; conditions: 5 nM radioligand
# ABCG2 = biological target: T1, ABCG2 (Homo sapiens, UniProt Q9UNQ0); assay: Substrate specificity: radioligand accumulation in H460 / H460/MX20 cells; type: cell-based; conditions: 5 nM radioligand
# T1 sequence (Q9UNQ0 1-655): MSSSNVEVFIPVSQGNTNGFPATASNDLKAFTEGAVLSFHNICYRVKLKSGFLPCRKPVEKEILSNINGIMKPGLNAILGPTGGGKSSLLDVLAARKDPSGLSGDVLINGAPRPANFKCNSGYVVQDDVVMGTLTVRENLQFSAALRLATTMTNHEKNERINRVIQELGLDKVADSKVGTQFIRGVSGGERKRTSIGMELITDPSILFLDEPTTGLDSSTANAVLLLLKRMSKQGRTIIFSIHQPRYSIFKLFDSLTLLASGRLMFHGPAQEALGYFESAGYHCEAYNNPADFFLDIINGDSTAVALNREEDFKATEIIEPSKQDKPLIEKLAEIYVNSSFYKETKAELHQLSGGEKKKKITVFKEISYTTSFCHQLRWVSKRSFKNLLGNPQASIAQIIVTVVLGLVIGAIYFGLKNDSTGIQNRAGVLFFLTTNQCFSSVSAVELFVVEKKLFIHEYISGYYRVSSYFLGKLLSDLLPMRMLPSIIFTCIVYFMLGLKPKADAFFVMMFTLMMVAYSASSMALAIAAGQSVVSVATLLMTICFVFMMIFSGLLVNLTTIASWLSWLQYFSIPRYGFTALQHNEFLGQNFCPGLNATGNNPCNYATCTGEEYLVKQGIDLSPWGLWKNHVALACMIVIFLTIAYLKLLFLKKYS
# TSPO [2] = conditions: read-out: KI to monkey brain, ref Briard et al., 2008; cited from earlier work
# [3] = tested on: 18 kDa translocator protein (TSPO); assay: Human whole-body PET imaging, organ uptake in binders and non-binders; type: in vivo; conditions: for Organ uptake (area under time-activity curve): 5 to 20 min
# TSPO [4] = conditions: cited from earlier work
# TSPO [5] = conditions: 0 to 120 min, ref Imaizumi et al., 2008, cited from earlier work
# TSPO [6] = type: in vivo, rhesus monkeys (Macaca mulatta); conditions: for Decrease of area under the curve by pre-blockade: 0 to 120 min, nonradioactive PBR28; for Time at which uptake declined to 50% of peak: after pre-blockade
# Procedure, shortened: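 Two male rhesus monkeys (13.2 ± 2.1 kg) each had two scans. The baseline scan followed i.v. 11C-labelled TSPO radioligand (276 ± 8 MBq, posterior tibial vein). The second followed unlabelled TSPO ligand 5 mg/kg i.v. given 30 min before radioligand (277 ± 21 MBq). 2D dynamic whole-body PET covered 4 segments, head to upper thigh, in 22 frames (75 s–15 min) over 120 min. Organ SUV curves were integrated over 5–20 and 0–120 min.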
# TSPO [7] = type: in vivo, rhesus monkeys
# [8] = saturation curve, homologous displacement, binders
# Sequence of ABCB1 (P-glycoprotein) (P08183 whole entry): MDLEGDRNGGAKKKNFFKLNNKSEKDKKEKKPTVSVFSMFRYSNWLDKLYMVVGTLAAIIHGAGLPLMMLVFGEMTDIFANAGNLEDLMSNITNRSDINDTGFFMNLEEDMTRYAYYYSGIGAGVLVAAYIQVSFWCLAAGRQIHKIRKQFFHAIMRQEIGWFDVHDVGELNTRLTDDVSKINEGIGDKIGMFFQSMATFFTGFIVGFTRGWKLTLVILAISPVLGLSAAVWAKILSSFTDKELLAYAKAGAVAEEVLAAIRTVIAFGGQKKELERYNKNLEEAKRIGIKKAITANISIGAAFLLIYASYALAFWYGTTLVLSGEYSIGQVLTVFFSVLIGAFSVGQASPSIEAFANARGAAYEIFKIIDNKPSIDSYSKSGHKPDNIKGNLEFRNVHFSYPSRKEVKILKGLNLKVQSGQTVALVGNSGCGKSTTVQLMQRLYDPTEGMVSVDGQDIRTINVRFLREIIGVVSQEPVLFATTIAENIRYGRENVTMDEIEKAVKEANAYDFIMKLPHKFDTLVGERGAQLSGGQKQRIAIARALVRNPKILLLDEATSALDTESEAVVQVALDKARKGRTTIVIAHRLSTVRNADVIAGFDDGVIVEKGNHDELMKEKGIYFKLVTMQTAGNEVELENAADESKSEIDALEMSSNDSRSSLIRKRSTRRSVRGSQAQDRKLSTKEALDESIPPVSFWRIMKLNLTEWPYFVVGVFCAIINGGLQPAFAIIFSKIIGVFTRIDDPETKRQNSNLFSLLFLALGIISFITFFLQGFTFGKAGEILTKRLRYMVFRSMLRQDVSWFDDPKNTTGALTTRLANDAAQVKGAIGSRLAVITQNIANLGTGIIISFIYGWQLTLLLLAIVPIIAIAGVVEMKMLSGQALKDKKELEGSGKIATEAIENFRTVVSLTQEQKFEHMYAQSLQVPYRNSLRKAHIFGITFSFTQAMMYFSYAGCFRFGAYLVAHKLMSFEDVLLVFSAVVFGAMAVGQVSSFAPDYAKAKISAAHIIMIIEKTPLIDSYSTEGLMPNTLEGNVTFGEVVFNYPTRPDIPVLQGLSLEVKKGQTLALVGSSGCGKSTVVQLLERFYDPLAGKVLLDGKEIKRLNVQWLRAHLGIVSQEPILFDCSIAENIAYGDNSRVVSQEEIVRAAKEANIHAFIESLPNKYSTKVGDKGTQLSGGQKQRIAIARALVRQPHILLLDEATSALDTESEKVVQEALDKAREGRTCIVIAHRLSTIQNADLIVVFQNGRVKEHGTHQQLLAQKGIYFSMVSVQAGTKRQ
# Sequence of ABCC1 (P33527 whole entry): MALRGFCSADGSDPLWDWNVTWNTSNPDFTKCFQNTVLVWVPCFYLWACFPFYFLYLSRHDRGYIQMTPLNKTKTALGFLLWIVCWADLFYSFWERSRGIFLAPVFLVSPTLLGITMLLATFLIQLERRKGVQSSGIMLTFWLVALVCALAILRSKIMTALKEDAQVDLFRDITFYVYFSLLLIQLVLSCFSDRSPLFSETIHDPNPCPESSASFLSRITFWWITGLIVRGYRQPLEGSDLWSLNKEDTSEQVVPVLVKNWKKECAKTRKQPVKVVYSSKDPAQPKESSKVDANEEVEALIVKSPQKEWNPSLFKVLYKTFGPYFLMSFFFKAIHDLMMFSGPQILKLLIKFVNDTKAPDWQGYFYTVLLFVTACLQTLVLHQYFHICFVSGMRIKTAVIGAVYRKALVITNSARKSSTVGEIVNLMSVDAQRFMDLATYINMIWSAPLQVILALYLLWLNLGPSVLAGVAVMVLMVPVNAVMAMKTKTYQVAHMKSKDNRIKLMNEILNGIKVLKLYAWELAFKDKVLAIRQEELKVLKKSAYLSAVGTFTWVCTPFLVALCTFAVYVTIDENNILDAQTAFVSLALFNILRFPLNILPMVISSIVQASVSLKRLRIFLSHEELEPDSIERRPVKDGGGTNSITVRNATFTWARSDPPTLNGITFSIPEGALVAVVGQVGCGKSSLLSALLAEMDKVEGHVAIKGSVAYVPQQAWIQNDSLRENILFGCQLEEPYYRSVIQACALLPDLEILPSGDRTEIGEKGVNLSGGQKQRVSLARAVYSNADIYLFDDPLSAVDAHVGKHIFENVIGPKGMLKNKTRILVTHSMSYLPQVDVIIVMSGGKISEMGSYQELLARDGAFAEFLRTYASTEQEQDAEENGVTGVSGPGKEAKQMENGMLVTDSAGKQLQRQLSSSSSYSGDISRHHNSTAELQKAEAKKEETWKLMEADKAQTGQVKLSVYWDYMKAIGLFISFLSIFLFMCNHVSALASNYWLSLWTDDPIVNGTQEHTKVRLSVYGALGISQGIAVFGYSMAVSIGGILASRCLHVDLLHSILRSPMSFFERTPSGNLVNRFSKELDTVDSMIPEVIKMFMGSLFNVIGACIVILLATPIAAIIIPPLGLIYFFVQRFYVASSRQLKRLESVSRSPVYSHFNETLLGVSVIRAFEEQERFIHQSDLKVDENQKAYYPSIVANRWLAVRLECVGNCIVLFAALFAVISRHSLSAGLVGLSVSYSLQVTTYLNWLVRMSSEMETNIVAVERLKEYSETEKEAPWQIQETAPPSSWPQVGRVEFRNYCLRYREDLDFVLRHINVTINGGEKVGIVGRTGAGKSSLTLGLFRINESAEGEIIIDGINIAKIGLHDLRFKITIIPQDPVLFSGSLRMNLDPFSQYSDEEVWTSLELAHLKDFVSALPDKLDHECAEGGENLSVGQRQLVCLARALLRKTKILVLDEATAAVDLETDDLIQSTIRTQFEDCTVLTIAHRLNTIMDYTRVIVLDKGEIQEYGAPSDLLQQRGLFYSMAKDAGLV
smiles,measurement,setting,value
COc1ccccc1CN(C(C)=O)c1cnccc1Oc1ccccc1 [[^3H]PBR28] [listing 1 of 2 here],"Specific binding, fold lower in non-binders than in binders","TSPO [1]; eight non-binders vs ten binders, single radioligand concentration",36 fold
same,"Affinity for TSPO, fold lower in non-binders than in binders",TSPO [1]; leukocyte membranes,more than ten-fold lower affinity
same,Bmax,TSPO [1]; [8],16.9 ± 8.0 pmol / mg protein
same,Kd,TSPO [1]; [8],1.8 ± 0.6 nM
same,Specific Binding,TSPO [1]; binders,7.2 ± 2.2 pmol / mg protein
CCC(C)N(C)C(=O)c1cc2ccccc2c(-c2ccccc2Cl)n1 (stereo not shown) [[^3H]PK 11195],Substrate for transporter,ABCC1,neither [^3H]PK 11195 nor [^3H]PBR8 was a substrate
same,Substrate for transporter,ABCB1 (P-glycoprotein),neither [^3H]PK 11195 nor [^3H]PBR8 was a substrate
same,Bmax,TSPO [1]; [8],10.4 ± 7.1 pmol / mg protein
same,Bmax,"TSPO [1]; saturation curve, homologous displacement, non-binders",15.1 ± 12.0 pmol / mg protein
same,Specific Binding,TSPO [1]; binders,1.3 ± 0.5 pmol / mg protein
same,Substrate for transporter,ABCG2,neither [^3H]PK 11195 nor [^3H]PBR8 was a substrate
COc1ccccc1CN(C(C)=O)c1cnccc1Oc1ccccc1 [PBR28],Ki,TSPO [1]; binders,6.1 ± 6.4 nM
same,Ki,TSPO [1]; non-binders,67 nM and 67.4 nM
same,Ki,TSPO [2],0.94 nM
CC(=O)N(Cc1ccccc1O[11CH3])c1cnccc1Oc1ccccc1 [[^11C]PBR28],Uptake lower in non-binders than in binders,"[3]; all five organs with high densities of TSPO (lung, heart, brain, kidney, spleen)",50% to 75%
same,Organ uptake (area under time-activity curve),"[3]; brain, binders (n = 5)",27.3 ± 3.4 SUV • min
same,Organ uptake (area under time-activity curve),"[3]; brain, non-binders (n = 5)",13.8 ± 1.3 SUV • min
same,Organ uptake (area under time-activity curve),"[3]; heart, binders (n = 5)",72.3 ± 10.3 SUV • min
same,Organ uptake (area under time-activity curve),"[3]; heart, non-binders (n = 5)",29.7 ± 4.7 SUV • min
same,Organ uptake (area under time-activity curve),"[3]; kidney, binders (n = 5)",109.3 ± 12.9 SUV • min
same,Organ uptake (area under time-activity curve),"[3]; kidney, non-binders (n = 5)",33.4 ± 15.5 SUV • min
same,Organ uptake (area under time-activity curve),"[3]; lung, binders (n = 5)",44.9 ± 6.5 SUV • min
same,Organ uptake (area under time-activity curve),"[3]; lung, non-binders (n = 5)",13.6 ± 2.0 SUV • min
same,Organ uptake (area under time-activity curve),"[3]; spleen, binders (n = 5)",131.6 ± 19.3 SUV • min
same,Organ uptake (area under time-activity curve),"[3]; spleen, non-binders (n = 5)",34.1 ± 11.0 SUV • min
same,Share of uptake in monkey brain that is specific,"TSPO [4]; ref Imaizumi et al., 2008",More than 90%
same,Decrease of area under the curve by pharmacological blockade,TSPO [5]; brain,42%
same,Decrease of area under the curve by pharmacological blockade,TSPO [5]; kidney,50%
same,Decrease of area under the curve by pharmacological blockade,TSPO [5]; lung,70%
CC[C@@H](C)N([11CH3])C(=O)c1cc2ccccc2c(-c2ccccc2Cl)n1 [[^11C]-(R)-PK 11195],Organ uptake (area under time-activity curve),"[3]; brain, binders (n = 5)",18.8 ± 1.0 SUV • min
same,Organ uptake (area under time-activity curve),"[3]; brain, non-binders (n = 5)",17.5 ± 2.0 SUV • min
same,Organ uptake (area under time-activity curve),"[3]; heart, binders (n = 5)",59.8 ± 4.9 SUV • min
same,Organ uptake (area under time-activity curve),"[3]; heart, non-binders (n = 5)",48.8 ± 2.8 SUV • min
same,Organ uptake (area under time-activity curve),"[3]; kidney, binders (n = 5)",63.8 ± 3.2 SUV • min
same,Organ uptake (area under time-activity curve),"[3]; kidney, non-binders (n = 5)",60.7 ± 12.3 SUV • min
same,Organ uptake (area under time-activity curve),"[3]; lung, binders (n = 5)",25.6 ± 3.7 SUV • min
same,Organ uptake (area under time-activity curve),"[3]; lung, non-binders (n = 5)",18.7 ± 2.5 SUV • min
same,Organ uptake (area under time-activity curve),"[3]; spleen, binders (n = 5)",65.6 ± 9.3 SUV • min
same,Organ uptake (area under time-activity curve),"[3]; spleen, non-binders (n = 5)",53.4 ± 11.4 SUV • min
same,Decrease of area under the curve by pre-blockade,TSPO [6]; brain,14%
same,Area under the time-activity curve,"TSPO [6]; brain, 5 to 20 min, baseline",28.2 SUV • min
same,Area under the time-activity curve,"TSPO [6]; brain, 5 to 20 min, pre-blocked with PBR28 5 mg/kg i.v.",29.1 SUV • min
same,Time at which uptake declined to 50% of peak,TSPO [6]; brain,30 min
same,Area under the time-activity curve,"TSPO [6]; heart, 5 to 20 min, baseline",75.1 SUV • min
same,Area under the time-activity curve,"TSPO [6]; heart, 5 to 20 min, pre-blocked with PBR28 5 mg/kg i.v.",33.6 SUV • min
same,Decrease of area under the curve by pre-blockade,TSPO [6]; kidney,30%
same,Area under the time-activity curve,"TSPO [6]; kidney, 5 to 20 min, baseline",166.3 SUV • min
same,Area under the time-activity curve,"TSPO [6]; kidney, 5 to 20 min, pre-blocked with PBR28 5 mg/kg i.v.",60.5 SUV • min
same,Decrease of area under the curve by pre-blockade,TSPO [6]; lung,31%
same,Area under the time-activity curve,"TSPO [6]; lung, 5 to 20 min, baseline",29.6 SUV • min
same,Area under the time-activity curve,"TSPO [6]; lung, 5 to 20 min, pre-blocked with PBR28 5 mg/kg i.v.",18.3 SUV • min
same,Time at which uptake declined to 50% of peak,TSPO [6]; other organs,≤ 5 min
same,Area under the time-activity curve lower in pre-blocked than in baseline scans,"TSPO [6]; peripheral organs (heart, lung, spleen, kidney), 5 to 20 min",38 – 76%
same,Area under the time-activity curve,"TSPO [6]; spleen, 5 to 20 min, baseline",87.1 SUV • min
same,Area under the time-activity curve,"TSPO [6]; spleen, 5 to 20 min, pre-blocked with PBR28 5 mg/kg i.v.",20.6 SUV • min
same,Share of uptake in monkey brain that is specific (displaceable),"TSPO [4]; without correction for peripheral clearance, ref Petit-Taboue et al., 1991",about 50%
same,Peak uptake of radioactivity in brain,TSPO [7]; after blockade with PBR28 5 mg/kg i.v.,3.43 SUV
same,Peak uptake of radioactivity in brain,TSPO [7]; baseline,1.64 SUV
COc1ccccc1CN(C(C)=O)c1cnccc1Oc1ccccc1 [[^3H]PBR28] [listing 2 of 2 here],Substrate for transporter,ABCC1,neither [^3H]PK 11195 nor [^3H]PBR8 was a substrate
same,Substrate for transporter,ABCB1 (P-glycoprotein),neither [^3H]PK 11195 nor [^3H]PBR8 was a substrate
same,Substrate for transporter,ABCG2,neither [^3H]PK 11195 nor [^3H]PBR8 was a substrate

# Reference: publication PMC2832854 (NeuroImage, 2009)
